The values that follow come from ChEMBL document CHEMBL1150572, “Isolation and structures of haterumadioxins A and B, cytotoxic endoperoxides from the Okinawan sponge Plakortis lita” (J Nat Prod, 2001).

Assay [1] relates to MKN-28. In words: Growth inhibition of human MKN28 cells. In kind it is functional.
In assay [2] the test system is OVCAR-3. In words: Growth inhibition of human OVCAR-3 cells. Format: functional.
A short description of assay [3]: Growth inhibition of human HBC4 cells. In kind it is functional.
The test system of assay [4] is St-4. In words: Growth inhibition of human St-4 cells. Format: functional.
The subject of assay [5] is ACHN. In words: Growth inhibition of human ACHN cells. In kind it is functional.
Assay [6] can be described thus: Growth inhibition of human HBC5 cells. Format: functional.
The test system of assay [7] is SF-268. In words: Growth inhibition of human SF268 cells. Format: functional.
For assay [8], the system named is MKN-45. In words: Growth inhibition of human MKN45 cells. In kind it is functional.
Assay [9] relates to MCF7. In words: Growth inhibition of human MCF7 cells. In kind it is functional.
Assay [10] concerns P388. In words: Cytotoxicity against mouse P388 cells. In kind it is functional, cell-based. In outline: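 Murine P388 leukemia cells, 2 × 10^4 cells/mL, in RPMI-1640 with 10% FBS, 10 µM 2-hydroxyethyl disulfide and kanamycin (100 µg/mL). Samples were added in MeOH. Cells were incubated 4 days at 37 °C in humidified 5% CO2, then counted by MTT. IC50 (50% inhibition of cell growth) was read from the growth curve.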

Assay [11] has as its system SNB-78. In words: Growth inhibition of human SNB78 cells. Format: functional.
The test system of assay [12] is SF-295. In words: Growth inhibition of human SF295 cells. In kind it is functional.
The subject of assay [13] is LOX IMVI. In words: Growth inhibition of human LOXIMVI cells. Format: functional.
For assay [14], the system named is OVCAR-4. In words: Growth inhibition of human OVCAR4 cells. Format: functional.
In assay [15] the test system is NCI-H522. In words: Growth inhibition of human NCI-H522 cells. Format: functional.
For assay [16], the system named is MKN-7. In words: Growth inhibition of human MKN7 cells. Format: functional.
The test system of assay [17] is OVCAR-8. In words: Growth inhibition of human OVCAR8 cells. In kind it is functional.
The test system of assay [18] is NCI-H23. In words: Growth inhibition of human NCI-H23 cells. Format: functional.
Assay [19] relates to DU-145. In words: Growth inhibition of human DU145 cells. In kind it is functional.
Assay [20] can be described thus: Growth inhibition of human RXF631L cells. Format: functional. The note with it: RXF 631.
In assay [21] the test system is A549. In words: Growth inhibition of human A549 cells. Format: functional.
The test system of assay [22] is KM12. In words: Growth inhibition of human KM12 cells. Format: functional.
For assay [23], the system named is U-251. In words: Growth inhibition of human U251 cells. Format: functional.
The subject of assay [24] is NCI-H460. In words: Growth inhibition of human NCI-H460 cells. Format: functional.
Assay [25] deals with HCC 2998. In words: Growth inhibition of human HCC2998 cells. In kind it is functional.
Assay [26] relates to SF-539. In words: Growth inhibition of human SF539 cells. Format: functional.
For assay [27], the system named is MDA-MB-231. In words: Growth inhibition of human MDA-MB-231 cells. Format: functional.
Assay [28] has as its system SNB-75. In words: Growth inhibition of human SNB75 cells. Format: functional.
Assay [29] concerns HT-29. In words: Growth inhibition of human HT-29 cells. Format: functional.
A short description of assay [30]: Growth inhibition of human BSY1 cells. In kind it is functional. The note with it: BSY-1.
Assay [31] has as its system HCT-15. In words: Growth inhibition of human HCT15 cells. Format: functional.
Assay [32] deals with DMS-273. In words: Growth inhibition of human DMS273 cells. Format: functional.
Assay [33] deals with PC-3. In words: Growth inhibition of human PC3 cells. In kind it is functional.
In assay [34] the test system is HCT-116. In words: Growth inhibition of human HCT116 cells. In kind it is functional.
The nature of assay [35]: Growth inhibition of human MKN1 cells. Format: functional. The note with it: MKN-1.
The subject of assay [36] is NCI-H226. In words: Growth inhibition of human NCI-H226 cells. In kind it is functional.
The test system of assay [37] is SK-OV-3. In words: Growth inhibition of human SKOV3 cells. Format: functional.
Assay [38] concerns MKN-74. In words: Growth inhibition of human MKN74 cells. In kind it is functional.
Assay [39] has as its system OVCAR-5. In words: Growth inhibition of human OVCAR5 cells. In kind it is functional.
Assay [40] has as its system DMS-114. In words: Growth inhibition of human DMS114 cells. Format: functional.

Converted amounts (≈) assume the structure as drawn.

The term GI50 denotes the concentration giving 50% growth inhibition. A higher GI50 goes with lower sensitivity of the cells. The term IC50 denotes the point on the concentration scale where inhibition reaches its midpoint. Low values mean inhibition by little substance, high ones a need for much substance. In the case of `CC/C=C/[C@H](CC)C[C@]1(CC)C=C(CC)[C@H](CC(=O)O)OO1` [HATERUMADIOXIN A], the 50% growth inhibitory concentration (GI50) in assay [1] was 2240 nM; in assay [2], 1550 nM; in assay [3] it was 1170 nM; in assay [4], 2090 nM; in assay [5], 1170 nM; in assay [6], 1320 nM. In addition, the GI50 in assay [7] was 1820 nM; in assay [8], 2040 nM; in assay [9] it was 1740 nM; in [11], 1860 nM; in assay [12] it was 1780 nM; in assay [13] it was 100 nM. For the same compound, the concentration for 50% growth inhibition (GI50) in assay [14] was 676 nM; in assay [15], 1860 nM; in assay [16] it was 1910 nM; in [17], 2140 nM; in assay [18] it was 5500 nM; in [19], 1700 nM. Further, the GI50 is 1700 nM in assay [20]; 1950 nM in assay [21]; 1820 nM in [22]; 1780 nM in assay [23]; 1820 nM in assay [24]; 1910 nM in assay [25]. The GI50 in [26] was 1820 nM; in [27], 1860 nM; in assay [28], 1660 nM; in [29], 1950 nM; in assay [30], 1780 nM; in [31] it was 1700 nM. Moreover, the GI50 was 1410 nM in assay [32]; 1910 nM in assay [33]; 1550 nM in [34]; 832 nM in [35]; 1780 nM in assay [36]; 2000 nM in [37]. The GI50 in [38] was 2190 nM; in [39] it was 1820 nM; in assay [40] it was 1480 nM. Besides, the 50% inhibitory concentration (IC50) in [10] was 11 ng/mL (≈ 0.0354 µM).
For `CCCC[C@H](CC)C[C@]1(CC)C=C(CC)[C@H](CC(=O)O)OO1` [HATERUMADIOXIN B], in [10], the IC50 was found to be 5.5 ng/mL (≈ 0.0176 µM).
